An excerpt weighted towards active compounds, which were near 2.3% of everything screened.
FID counter: counter-screen for HCV NS3 helicase inhibitors: DNA intercalator displacement; 290,000 tested, 0.17% active; DNA fluorescent intercalator displacement, fluorescence; AID 1845; inhibition, % at 7.9 µM; in the data active = inhibition above about 37%;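 also: higher means more ethidium bromide displaced from hairpin DNA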
TRPC4 agonist: opens the mouse TRPC4 cation channel; HEK293 TRPC4beta/mu-opioid, Fluo4 calcium fluorescence; hits give high values; AID 2237; B-score at 10 µM; 310,000 tested, 0.49% active;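 active = B-score above 5 SD of library B-scores, and initial fluorescence ratio not above library mean plus 5 SD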;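 also: positive B-score marks a calcium rise read as TRPC4 activation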
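Incubation: 45 min room-temperature Fluo4 loading, 110 s read / System: HEK293 cells stably co-expressing mouse TRPC4beta and mu-opioid receptor / Signal: Fluo4 fluorescence, kinetic / Control set: buffer (low) and maximal DAMGO (high) / Measure: integrated baseline-normalised fluorescence ratio, converted to per-well B score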
TRPC4 PAM: allosteric potentiators of mouse TRPC4 channel; 310,000 tested, 0.42% active; HEK293 TRPC4beta/mu-opioid, DAMGO EC20, Fluo-4 Ca2+ flux; hits give high values; B-score at 10 µM; AID 2227;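 active = B-score of calcium response area above 5 SD of library B-scores, with initial fluorescence ratio within 5 SD of library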
TRPC6 inhibitor: inhibitors of mouse TRPC6 channel; Q61143; HEK293-TRPC6, membrane potential dye, ACh-evoked depolarization; hits give low values; B-score at 10 µM; 310,000 tested, 1.1% active; AID 2553;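 active = B-score under library mean minus 3 SD, initial fluorescence not abnormally high, positive integrated signal ratio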;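 also: B-score derived from integrated fluorescence ratio over the kinetic read; more negative B-score means stronger inhibition of depolarization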
TRPC4 inh: inhibitors of mouse TRPC4 channel; Q9QUQ5; HEK293 TRPC4beta/mu-opioid, DAMGO-evoked Fluo4 calcium flux; hits give low values; B-score at 10 µM; 300,000 tested, 0.39% active;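 active = B-score over 3 SD under the library average, no early fluorescence shift, positive overall ratio signal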
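Material: HEK293 cells with stable TRPC4beta plus mu-opioid receptor expression / Probe or stimulus: DAMGO in two steps, submaximal then maximal / Compound: single concentration per test compound / Technique: kinetic Fluo4 fluorescence imaging of calcium influx / Read-out: per-well B score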
TRPC6 act: activates the mouse TRPC6 cation channel; Q61143; HEK293-TRPC6 membrane potential dye fluorescence; hits give high values; B-score at 10 µM; 310,000 tested, 0.13% active;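 active = B-score of the integrated fluorescence ratio above library mean plus 3 SD, and starting fluorescence ratio within library mean plus 5 SD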;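 also: higher score means more depolarization so channel activation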
Hits are given with their value; 0 = inactive; - = not tested or not shown.

SMILES	FID counter	TRPC4 agonist	TRPC4 PAM	TRPC6 inhibitor	TRPC4 inh	TRPC6 act
CSc1ccc(C(=O)N2CCC(CCC(=O)NCc3ccc(F)cc3)CC2)cc1	0	0	0	0	0	0
CCOc1ccc(CCNC(=O)CS(=O)Cc2nc(-c3ccccc3C)oc2C)cc1OCC (configuration not stated)	0	0	0	0	0	0
Cc1ccc(C(=O)N2CCN(S(=O)(=O)c3ccccc3)CC2)cc1	0	0	0	0	0	0
CC(=O)Nc1ccc(S(=O)(=O)Nc2nc3ccccc3nc2N2CCCCCC2)cc1	0	0	12	0	0	0
CC1(C)CC(=O)C(C=NCCc2ccccn2)=C(O)C1	0	50	0	0	0	0
Clc1cccc(-c2nc(NCCCN3CCOCC3)c3ccccc3n2)c1	37	0	0	0	0	0
COc1ccc(CNC(=O)CSCc2cnn(-c3ccccc3)c2-n2cccc2)cc1	0	0	0	0	0	0
c1ccc(N2CCN(c3nc(-c4ccccn4)nc4ccccc34)CC2)cc1	0	0	0	-5.6	0	0
O=C(NCc1ccc2c(c1)OCO2)c1ccc(CN2CCc3ccccc3C2)cc1	0	0	0	0	0	0
Cc1ccc2cc3cc(C(=O)NCCCN4CCCC4)oc3nc2c1	0	0	0	0	0	0
COC(=O)CSc1nc2sc3c(c2c(=O)n1-c1ccc(OC)cc1)CCN(C)C3	0	0	0	0	0	0
CC(C)(C)Cc1nnc(NS(=O)(=O)c2ccc([N+](=O)[O-])cc2)s1	0	0	0	0	0	0
Cn1c(N=Nc2ccc(N3CCOCC3)cc2)[n+](C)c2ccccc21	59.0	0	0	0	0	0
Cc1nc2nc(CCNS(=O)(=O)c3ccc(Cl)cc3)cn2nc1C	0	0	0	0	0	0
CC(OC(=O)c1ccc(Cl)nc1)C(=O)NCc1ccc2c(c1)OCO2 (configuration not stated)	-	0	0	0	0	0
CCOC(=O)C1(CCOc2ccccc2)CCN(Cc2ccncc2)CC1	0	0	0	0	0	0
CCc1nnc(NC(=O)CCC(=O)N2CCN(Cc3ccc(OC)c(F)c3)CC2)s1	0	0	0	0	0	0
N#CC(C#N)=c1ccc2c(c1)N1C3=C(CCCC3)CC3CCCCC31N=2 (configuration not stated)	0	0	0	-8.5	0	0
CN(C(=O)COC(=O)c1sc2ccccc2c1Cl)C1CCCCC1	0	0	29	0	0	0
COc1cc(C)c(Br)cc1S(=O)(=O)NCc1cccs1	0	0	0	0	0	0
COc1cc(/C=C2\C(=O)N(c3ccc(NC(C)=O)cc3)N=C2c2ccccc2)ccc1O	0	0	15	0	0	0
Cc1ccc2nc(Cl)c3cc(C(=O)N(CCN(C)C)Cc4ccco4)sc3c2c1	0	54	0	0	0	0
COc1cc(NS(=O)(=O)c2ccc(NC(=O)CCC(=O)O)cc2)nc(OC)n1	0	0	10	0	0	0
CCCCN(CC)CCNC(=O)c1cc2c(C)nc3ccccc3c2o1	0	138	0	0	0	0
Cc1ccc(S(=O)(=O)N(Cc2ccccc2)Cc2ccco2)cc1	0	0	14	0	0	0
CCCN1C(=O)/C(=C/c2c(N3CCNC(=O)C3CC(=O)OCC)nc3c(C)cccn3c2=O)SC1=S (configuration not stated)	0	0	0	0	0	27.1
Cc1cc(Br)ccc1OCCCCNCCO	0	0	10	0	0	0
CCCCC(c1nnnn1CC1CCCO1)N1CCN(c2nc3ccccc3s2)CC1 (configuration not stated)	0	88	0	0	0	0
CCN(CC)CCCNC(=O)Cn1cnc2ccc(S(=O)(=O)N3CCC(C)CC3)cc2c1=O	0	0	12	0	0	0

Screens from PubChem.
